# This is a sample that favours compounds with a hit; in the whole collection about 3.7% have one here.
# KCNQ1 inh: inhibitors of human KCNQ1 channel, primary screen, cell-based, thallium flux, high-throughput. actives 1.3% (n = 310,000). AID 2642, 2010. B-score at 10 µM. Potassium voltage-gated channel subfamily KQT member 1 (Homo sapiens), P51787. CHO-K1 KCNQ1, FluxOR thallium flux fluorescence; stronger effect = higher value;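 active = compounds whose thallium flux B-score, printed positive for inhibition, exceeds three library SD while starting fluorescence stays within three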;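 also: channel opened by potassium depolarization with thallium stimulus after 20 min compound exposure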
# hERG protect: hERG rescue from dofetilide block, primary screen, cell-based, CHO-hERG, FluxOR thallium flux, dofetilide IC70; Voltage-gated inwardly rectifying potassium channel KCNH2 (Homo sapiens), Q12809; AID 1511, 2009; actives 0.51% (n = 310,000); dofetilide IC70 present; activation (rescue from dofetilide block), less the hit threshold, % at 10 µM;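 active = activation above the mean of controls blocked by dofetilide plus 5 SD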;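 also: thallium influx through hERG after potassium depolarization seen as dye fluorescence rise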
# Target sequence (Q12809 whole entry, looked up): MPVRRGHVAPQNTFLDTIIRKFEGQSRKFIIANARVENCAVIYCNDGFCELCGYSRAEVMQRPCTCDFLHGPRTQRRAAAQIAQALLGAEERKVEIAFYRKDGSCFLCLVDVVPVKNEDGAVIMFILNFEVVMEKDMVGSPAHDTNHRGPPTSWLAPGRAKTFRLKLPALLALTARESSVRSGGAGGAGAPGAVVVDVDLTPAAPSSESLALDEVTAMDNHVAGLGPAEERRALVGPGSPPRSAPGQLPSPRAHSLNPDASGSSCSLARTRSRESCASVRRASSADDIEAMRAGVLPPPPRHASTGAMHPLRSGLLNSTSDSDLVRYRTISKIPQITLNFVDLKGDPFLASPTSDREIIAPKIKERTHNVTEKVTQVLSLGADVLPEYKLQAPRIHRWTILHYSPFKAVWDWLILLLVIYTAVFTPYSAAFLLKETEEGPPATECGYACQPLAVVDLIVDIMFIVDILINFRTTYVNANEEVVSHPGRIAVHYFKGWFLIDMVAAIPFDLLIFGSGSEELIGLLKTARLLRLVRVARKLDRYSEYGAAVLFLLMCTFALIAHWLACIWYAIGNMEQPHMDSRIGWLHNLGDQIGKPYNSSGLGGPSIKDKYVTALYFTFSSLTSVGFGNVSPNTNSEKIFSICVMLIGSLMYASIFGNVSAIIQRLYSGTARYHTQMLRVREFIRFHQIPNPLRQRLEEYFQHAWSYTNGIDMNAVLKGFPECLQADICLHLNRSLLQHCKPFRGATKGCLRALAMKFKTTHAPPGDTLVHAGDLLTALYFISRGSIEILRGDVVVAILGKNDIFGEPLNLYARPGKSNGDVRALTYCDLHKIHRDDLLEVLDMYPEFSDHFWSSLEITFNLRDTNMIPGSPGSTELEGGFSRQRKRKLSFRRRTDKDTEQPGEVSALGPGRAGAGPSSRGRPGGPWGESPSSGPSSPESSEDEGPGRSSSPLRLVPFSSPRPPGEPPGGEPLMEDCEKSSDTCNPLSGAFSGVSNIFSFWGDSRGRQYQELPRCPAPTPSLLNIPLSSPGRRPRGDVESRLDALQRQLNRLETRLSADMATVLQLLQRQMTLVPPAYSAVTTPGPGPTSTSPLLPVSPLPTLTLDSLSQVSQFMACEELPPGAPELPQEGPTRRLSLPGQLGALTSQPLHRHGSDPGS
# KCNQ1 act: potentiators or activators of KCNQ1 channel, primary screen, cell-based, thallium flux, high-throughput; Potassium voltage-gated channel subfamily KQT member 1 (Homo sapiens), P51787; CHO-K1 KCNQ1, thallium flux FluxOR fluorescence; stronger effect = higher value; B-score at 10 µM; actives 0.35% (n = 310,000);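 active = fluorescence ratio B-score, a plate-corrected score, at least three library SD, with initial intensity B-score within 5 SD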
#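 Assay system: CHO-K1 cells stably expressing KCNQ1; Medium: assay buffer with matched DMSO; Also added: K+/Tl+ depolarizing stimulus; Dosing: single dose; Timing: dye 90 min, compound 20 min, room temperature; Measured by: kinetic FluxOR thallium fluorescence, 10-s 1-Hz baseline, 110-s post-stimulus read; Read-out: peak-minus-minimum fluorescence over initial fluorescence, negative-control normalized, B-scored.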
# KCNK3 block: human KCNK3 channel inhibitors, primary screen, CHO cells, FluxOR thallium flux, B-score; FluxOR fluorescence; stronger effect = lower value; Potassium channel subfamily K member 3 (Homo sapiens), O14649; actives 0.84% (n = 340,000); B-score at 10 µM;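 active = B-score under library mean minus 4 SD, starting fluorescence ratio at most library mean plus 5 SD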;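 also: more negative B-score means stronger inhibition of thallium flux through KCNK3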
# KCNK9 block: KCNK9 potassium channel inhibitors, primary screen, HEK293 cells, thallium flux. Potassium channel subfamily K member 9 (Homo sapiens), Q9NPC2. FluxOR thallium flux fluorescence; stronger effect = lower value. B-score at 10 µM. actives 1.2% (n = 310,000);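 active = ratio B-score over 3 SD below the library mean, with starting fluorescence within 5 SD of its mean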;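 also: negative B-score means less thallium flux so channel inhibition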
# Kir21 block: inhibitors of mouse Kir2.1 inward-rectifier potassium channel; B-score at 10 µM; actives 0.85% (n = 310,000); AID 1672, 2009; Inward rectifier potassium channel 2 (Mus musculus), P35561; HEK293-Kir2.1, FluxOR thallium flux fluorescence; stronger effect = lower value;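 active = fluorescence ratio B-score at or below minus 3 SD of library scores, with starting-brightness B-score within 2 SD, cut at about -4.2 in these data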;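 also: channel flux triggered by added potassium and thallium sulfate stimulus; B-score of peak minus minimum fluorescence over baseline after thallium stimulus; more negative B-score means stronger Kir2.1 block with less thallium influx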
# Active calls of the source: *; i = inactive; · = no result given.
SMILES,KCNQ1 inh,hERG protect,KCNQ1 act,KCNK3 block,KCNK9 block,Kir21 block
CCOC(=O)CSc1nc2c(sc3ccccc32)c(=O)n1CCCN1CCOCC1,i,4.9*,i,i,i,-0.87
Cc1nc(SCc2ccccc2C#N)n[nH]1,i,-6.5,i,i,i,0.41
O=C(NNc1c2ccccc2nc2ccccc12)c1ccccc1O,i,-10.9,i,i,i,0
Cc1cccc(Nc2nc(N)c([N+](=O)[O-])c(N3CC(C)CC(C)C3)n2)c1 (stereo unspecified),i,-11.7,i,i,i,-1.95
COc1ccccc1NC(=O)CCNS(=O)(=O)c1ccc2c(c1)CCN2C(C)=O,i,-5.8,i,i,i,-0.16
Cc1cc(C)c(-c2cc(NC(=O)COC(=O)c3ccc(CO)cc3)n(-c3ccccc3)n2)cc1C,i,-9.9,i,i,i,0.28
Cc1cc(N/N=C\c2ccccc2)nc(-c2ccccc2O)n1,i,-5.9,i,i,i,-0.33
CN(C)CCCn1cnc2c(c1=N)C(c1ccccc1)c1ccc3ccccc3c1O2 (stereo unspecified),i,-17.1,i,i,i,-7.25*
COc1ccc(OCCCN2CCc3ccccc3C2)cc1,i,-3.6,i,i,i,0.16
CCOC(=O)c1sc(NC(=O)CCN2CC(C)OC(C)C2)c(C(=O)OCC)c1C (stereo unspecified),i,-11.2,i,·,i,0.59
O=C1CCN2C=Nc3cccc4ccc1c2c34,25*,-47.8,i,i,i,-14.9
CC(C)CC(=O)NC(=S)Nc1nc(-c2ccc(Cl)cc2)cs1,i,-4.0,i,i,i,-0.9
Cc1[nH][nH]c(=O)c1C(c1ccc(-c2ccc(F)cc2)o1)c1c(C)[nH][nH]c1=O,i,-14.8,9*,i,i,-5.32*
Cn1c(C(=O)N2CCCC(C(=O)NCc3cccs3)C2)cc2sccc21 (stereo unspecified),i,6.0*,i,i,i,2.05
COc1cccc(C(=O)CSc2nnc(-c3cc(OC)cc(OC)c3)o2)c1,i,6.2*,i,i,i,0.63
CNC(=O)c1sc(N2N=C3/C(=C/c4ccccc4)CCCC3C2c2ccccc2)nc1C (stereo unspecified),i,-8.8,i,i,-8.67*,-0.72
CCOC(=O)COn1c(-c2cccc(Cl)c2)nc2ccc([N+](=O)[O-])cc21,6*,-12.3,i,i,i,-0.09
CCSC(C)CC1C/C(=N/O)c2c(CC)noc2C1 (stereo unspecified),i,-3.9,i,i,i,-0.13
COc1ccc(CN2C(=O)c3ccccc3C(/C=N\OCc3ccc(F)cc3)C2=O)cc1 (stereo unspecified),10*,-13.0,i,i,i,0.26
O=C(/C=C/c1cn(-c2ccccc2)nc1-c1cccc(Cl)c1)N1CCN(c2ccccn2)CC1,7*,-23.4,i,i,i,0.44
CCNC(=O)c1ccc(C2SCC(=O)N2CCc2ccccc2)cc1 (stereo unspecified),i,-2.9,i,i,i,0.02
N#CC(C(=O)NCCc1ccccc1)c1nc2ccccc2nc1N1CCCCC1 (stereo unspecified),i,-11.7,i,i,i,0.45
O=C(CSc1nc2ccccc2n1Cc1ccc(Cl)cc1)N/N=C/c1ccc(C(=O)O)cc1,i,-4.9,i,i,-6.8*,2.28
N=C1/C(=C/c2cccs2)C(=O)N=C2SN=C(SCc3ccccc3)N12,i,-9.6,i,i,i,-3.73
COC(=O)c1cnn(-c2ccc(F)cc2F)c1/C=N/NC(=S)NC(C)(C)C,i,-3.6,i,i,-6.99*,0.01
Nc1c(C(=O)c2ccccc2)oc2ccccc12,i,-7.5,i,i,i,2.45
O=[N+]([O-])c1ccc(Nc2ccc3ccccc3c2)nc1,i,5.5*,i,i,i,-0.36
